Data reported in the EternaBench riboswitch data.

System: MS2 coat protein
Assay: apparent Kd, MS2 coat protein; higher = weaker binding; RNA-MaP array; FMN 200 µM where present
Method in brief: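 Binding was read on Illumina sequencing-chip clusters where stalled E. coli RNA polymerase had transcribed each design. A titration of SNAP-549-labelled MS2 coat protein began at 0.7 or 1.5 nM and doubled to 3 µM, once without ligand and once with constant ligand, in 100 mM Tris-HCl pH 7.5, 80 mM KCl, 4 mM MgCl2, BSA, DTT, yeast tRNA and Tween-20. The apparent Kd is the median of filtered per-cluster binding-curve fits, based on green signal normalised to red-channel RNA signal and control-cluster median Fmax.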

[1] = designed as: OFF switch for flavin mononucleotide, no ligand
[2] = ligand present: flavin mononucleotide, designed as: OFF switch for flavin mononucleotide
[3] = designed as: ON switch for flavin mononucleotide, no ligand
[4] = ligand present: flavin mononucleotide, designed as: ON switch for flavin mononucleotide

AGCCUACAUGAGGAUCACCCAUGUCAGGAUAUCUCGCGACGUGUCGGGAACACGUUGCAGAGAAGGGACUCGGG
apparent Kd [1]: 56.4 nM
apparent Kd [2]: 69.4 nM

GGGAGACAUGAGGAUCACCCAUGUGAAAACGUGCGAGGAUAUGUAUGGAAACCAUACUGUACAGAAGGCGUUUGUC
apparent Kd [3]: 50.2 nM
apparent Kd [4]: 47.7 nM

GUUCUGCCUCCUGCCGGAACAUGAGGAUCACCCAUGUUGCCUGAGGAUAUCCUAUGGCGUCCACAGGAGAAGGCAGGCAGCAUA
apparent Kd [1]: 18.6 nM
apparent Kd [2]: 19.6 nM

CUGCAACAUGAGGAUCACCCAUGUAACCCAAUUAUAGGAUAUGUGAUGGUGAUCGACAUGACAGAAGGGUGAUUGG
apparent Kd [3]: 38.8 nM
apparent Kd [4]: 149 nM

CAGCAAUGUAAGAAGGCUGCUCCGAUAAGGAGCAGAGGAUAUUACAUGAGGAUCACCCAUGUAUGAACCAAUAGCUGAAAUAAA
apparent Kd [1]: 8.78 nM
apparent Kd [2]: 94.2 nM

UGAUAGGACAGAGGAUAUACAUGCUAGAGAUACUAGCUAAAUUUCCUCACAUGAGGAUCACCCAUGUAGAAGGCUGUCCUAUCU
apparent Kd [1]: 19.4 nM
apparent Kd [2]: 378 nM

CCUAAGGACACAGGAUAUAGCGCGGUGGCUGGGCUCCAACGGCGAGCGACGCUAGAAGGGUGACCACAUGAGGAUCACCCAUGU
apparent Kd [3]: 517 nM
apparent Kd [4]: 122 nM

GUGGUACAUGAGGAUCACCCAUGUCAGGAUAUCGCGUGGUUUUUUGCGGCCGCGCGCGCGAGAAGGGACGUCUU
apparent Kd [1]: 36.3 nM
apparent Kd [2]: 43.3 nM

CUUCCAGUUGCAGGAUAUCGGGAGGAGAGAUUACGAGAAGGGCAACAUGAGGAUCACCCAUGUAUGUGCUUGGGACAACCUAUC
apparent Kd [1]: 13.2 nM
apparent Kd [2]: 38.2 nM

AAAAAACAUGAGGAUCACCCAUGUCUUCGGACGUGAGGAUAUGUACAGACUUCGGUCUGUACAGAAGGCACGUCAA
apparent Kd [3]: 31.3 nM
apparent Kd [4]: 19.2 nM

UUGUGGGAGACAGGAUAUGUACGGAAGGUCCACGUACAUGAGGAUCACCCAUGUCCAGGCUUCAGACAGAAGGGUCACCAGGUG
apparent Kd [3]: 595 nM
apparent Kd [4]: 45.4 nM

UUGGACGUCGUAGGAUAUGUAGGUUAUUCCUACAUGAGGAUCACCCAUGUUGACAUGGAAGAAGGACAGAAGGACGAUGUCCAU
apparent Kd [3]: 184 nM
apparent Kd [4]: 4.18 nM

UACCUGAGGCAAAGCUUUAGGUAUACAUGAGGAUCACCCAUGUAGGAUAUGGUAGGCUUUGCCUACCAGAAGGACAUGUUAAUU
apparent Kd [1]: 19.7 nM
apparent Kd [2]: 55.3 nM

CCUCGACAUGAGGAUCACCCAUGUCAGGAUAUUGUGUUUCGGGUUUUUUACCUUUAGGCAAGAAGGGAUGUGUG
apparent Kd [1]: 15.8 nM
apparent Kd [2]: 22.4 nM

GCAUAUCAGGGAGGAUAUGACAUGAGGAUCACCCAUGUAAUUAUGGCUCUGUCAGAAGGCCCAUCGUCACUAUAGUGACGAGAC
apparent Kd [1]: 370 nM
apparent Kd [2]: 139 nM

GGCUCGCAGCUAGGAUAUGGGCGGUCACAUGAGGAUCACCCAUGUCAACAUCAAAACCAGAUUAACCAGAAGGAGCUGCGGGUU
apparent Kd [3]: 33.5 nM
apparent Kd [4]: 739 nM

CAGCAAAAGUAGAAGGCAGUACUGAUUCAGUACUGAGGAUAUACAUGAGGAUCACCCAUGUCUUCCAGCUGAAUAAUAAAAUAA
apparent Kd [1]: 6.14 nM
apparent Kd [2]: 45.5 nM

CAGGGAACAGGAUAUACAUGAGGAUCACCCAUGUGUUCCAGCUAGGAAACUAGCAAAUGUAGAAGGGUUCCCUG
apparent Kd [1]: 174 nM
apparent Kd [2]: 922 nM

AGCCAACAUGAGGAUCACCCAUGUGUACGUUAUGUAGGAUAUCUGAUGCGCGCGUGCGCAAGAGAAGGACGAGACG
apparent Kd [3]: 33.4 nM
apparent Kd [4]: 21.2 nM

CAUUAACAUGAGGAUCACCCAUGUGAGGAUAUGAUAUUACUUGGACAGCUGUGGUCAAUCAGAAGGCACAUCUU
apparent Kd [1]: 27.8 nM
apparent Kd [2]: 32.9 nM

AGCUACGUUUCGUAGCAGCUAGGUGAGGAUAUCCUUAACAUGAGGAUCACCCAUGUUUAGCCAUGGGAGAAGGCGCCUAGAAAG
apparent Kd [3]: 259 nM
apparent Kd [4]: 21.5 nM

GCUGCAUAGGCAGGAUAUGCAAUAAUUCGGAUAAAAUAUAACGAAUUAACAUGAGGAUCACCCAUGUAGAAGGGCCUGUGCAGU
apparent Kd [1]: 5.95 nM
apparent Kd [2]: 5.72 nM

GGUUGUCAUCGUCAUCCUUUCCGUACAUGAGGAUCACCCAUGUAGGAUAUGCUGCUCUCGGUGUGGCAGAAGGGCGUGUGUCUU
apparent Kd [1]: 17 nM
apparent Kd [2]: 18.7 nM

AAAAUACAUGAGGAUCACCCAUGUUAGGAUAUCCAAGGUCUAACCCUCAGGGUUAGACGGAGAAGGGAUGUGGU
apparent Kd [1]: 60.8 nM
apparent Kd [2]: 61.6 nM

CAAUUUAUAACAGGAUAUGUAUUACAAAAGUUAAUAGAAGGGUUUAAUACAUGAGGAUCACCCAUGUCAUGUGUCAUAAUUACC
apparent Kd [1]: 36.7 nM
apparent Kd [2]: 29.6 nM

CAGUCUACAGGAUAUACAUGAGGAUCACCCAUGUGUAUCAACCUUCUGUGAUCCUCAUGUAGAAGGGUAGACUG
apparent Kd [1]: 13.5 nM
apparent Kd [2]: 10.9 nM

ACAGUUGGUAGGCCCUCGGAACAUGAGGAUCACCCAUGUAAGGAGGAUAUGCCCGGUACCCGCUGGCAGAAGGCCUUAUAAGAA
apparent Kd [1]: 8.8 nM
apparent Kd [2]: 44.9 nM

UGUGCGUUGAUCUUCGAUCGUUGUACAUGAGGAUCACCCAUGUAGGAUAUUCUAAGACGCAGAUAGGAGAAGGACAUUGGUAUU
apparent Kd [1]: 10.6 nM
apparent Kd [2]: 19.4 nM

AUUUAGUGCGAGAAGGCGUGGUCACAUGAGGAUCACCCAUGUCAGUACACGAGGAUAUCGAUCCGCUAUGUAAAUAUAUGCGGC
apparent Kd [3]: 78 nM
apparent Kd [4]: 7.51 nM

GCACUUUUAUUUGAACCGAUACGAACAUGAGGAUCACCCAUGUAGGAUAUGCUUAAAGUUGUGAUGCAGAAGGACAUUUAGUGC
apparent Kd [1]: 9.18 nM
apparent Kd [2]: 10.7 nM

UGUCGGAGCAGAGGAUAUUACAUGAGGAUCACCCAUGUAUGAACCAAUAGCUGGAAACAGCAAUGUAAGAAGGUUGCUCCGACA
apparent Kd [1]: 7.29 nM
apparent Kd [2]: 46.7 nM

AAAAGAUGAGGAUAUAUAUGGAAUCCAAGGCAUGUGCUCUCACAUGAGGAUCACCCAUGUAGAAGGCAUCUGCC
apparent Kd [1]: 10.1 nM
apparent Kd [2]: 13 nM

GUAGCUAUCGGAGGAUAUUCAUACUGGAAACGGACAUGAGGAUCACCCAUGUGGCGAAAGCCUUGGGAGAAGGCCGAUCGCUAC
apparent Kd [3]: 123 nM
apparent Kd [4]: 8.13 nM

AACUCUGAGAAGGAUAUUCAAUGGGAAACGAUGGAAGAAGGUUUCACAUGAGGAUCACCCAUGUCGAAUAGUGA
apparent Kd [1]: 71.9 nM
apparent Kd [2]: 63.9 nM

AACUAUGAAUUGAUAGUGUCUGACAGAAGGCAAUAGGUUGUGACCGACAUGAGGAUCACCCAUGUUGAGGAUAUGUCUAGCUAC
apparent Kd [1]: 53.2 nM
apparent Kd [2]: 366 nM

GCUAGUAUUGCAGGAUAUUGAGAAUAAUUAUUCCAAGAAGGGCAUAACAUGAGGAUCACCCAUGUAUUCCUUAGUGAUACUAGC
apparent Kd [1]: 4.39 nM
apparent Kd [2]: 4.44 nM
